Laboratory results published in ChEMBL document CHEMBL4396879, “Conjugation of Short Peptides to Dibenzodiazepinone-Type Muscarinic Acetylcholine Receptor Ligands Determines M2R Selectivity” (J Med Chem, 2019).

Columns and labels:
[1] = target: T1, Muscarinic acetylcholine receptor M1 (Homo sapiens, UniProt P11229); experiment: Displacement of [3H]-NMS from human muscarinic M1 receptor expressed in CHO-K9 cells after 3 hrs by microbeta2 scintillation counting method; format: cell-based
T1 sequence (P11229 whole entry): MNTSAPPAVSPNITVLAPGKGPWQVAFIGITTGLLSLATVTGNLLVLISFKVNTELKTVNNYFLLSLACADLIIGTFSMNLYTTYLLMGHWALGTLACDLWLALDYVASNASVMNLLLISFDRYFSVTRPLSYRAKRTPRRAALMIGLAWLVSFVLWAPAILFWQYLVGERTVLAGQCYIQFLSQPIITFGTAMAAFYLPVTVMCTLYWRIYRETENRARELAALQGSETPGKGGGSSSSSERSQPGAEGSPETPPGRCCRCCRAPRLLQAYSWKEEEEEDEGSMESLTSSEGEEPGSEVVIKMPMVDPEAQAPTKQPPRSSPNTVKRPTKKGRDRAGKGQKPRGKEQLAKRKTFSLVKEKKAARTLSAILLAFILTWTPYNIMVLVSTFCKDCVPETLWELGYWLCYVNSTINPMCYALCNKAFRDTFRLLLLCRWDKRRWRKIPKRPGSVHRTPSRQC
Procedure, shortened: (§1)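 [3H]NMS competition binding on intact CHO-hMxR cells in L15 medium with 1% BSA, 3 h at 22 ± 1 °C with gentle shaking. [3H]NMS was 0.2 nM (M1, M2, M3), 0.1 nM (M4) or 0.3 nM (M5). […] Cells were lysed in urea/acetic acid/Triton and counted by liquid scintillation. Ki from Cheng-Prusoff. Triplicates, ≥3 experiments.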

[2] = target: T2, Muscarinic acetylcholine receptor M2 (Homo sapiens, UniProt P08172); experiment: Displacement of [3H]-NMS from human muscarinic M2 receptor expressed in CHO-K9 cells after 3 hrs by microbeta2 scintillation counting method; format: cell-based; procedure, shortened: as §1
T2 sequence (P08172 whole entry): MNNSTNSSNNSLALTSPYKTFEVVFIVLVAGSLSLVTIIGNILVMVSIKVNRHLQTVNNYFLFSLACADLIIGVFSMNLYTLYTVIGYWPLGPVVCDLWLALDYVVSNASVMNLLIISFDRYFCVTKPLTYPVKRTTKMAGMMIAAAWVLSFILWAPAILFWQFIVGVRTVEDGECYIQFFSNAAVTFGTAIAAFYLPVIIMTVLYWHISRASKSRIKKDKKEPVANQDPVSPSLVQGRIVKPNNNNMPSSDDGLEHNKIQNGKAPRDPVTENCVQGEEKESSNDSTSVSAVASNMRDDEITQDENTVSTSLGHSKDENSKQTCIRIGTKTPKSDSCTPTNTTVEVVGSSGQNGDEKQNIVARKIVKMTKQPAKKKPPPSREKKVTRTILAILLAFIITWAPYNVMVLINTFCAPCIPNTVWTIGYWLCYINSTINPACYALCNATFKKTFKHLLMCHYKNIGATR

[3] = target: Muscarinic acetylcholine receptor M3 (Homo sapiens, UniProt P20309); experiment: Displacement of [3H]-NMS from human muscarinic M3 receptor expressed in CHO-K9 cells after 3 hrs by microbeta2 scintillation counting method; format: cell-based; procedure, shortened: as §1
Muscarinic acetylcholine receptor M3, sequence (P20309 whole entry): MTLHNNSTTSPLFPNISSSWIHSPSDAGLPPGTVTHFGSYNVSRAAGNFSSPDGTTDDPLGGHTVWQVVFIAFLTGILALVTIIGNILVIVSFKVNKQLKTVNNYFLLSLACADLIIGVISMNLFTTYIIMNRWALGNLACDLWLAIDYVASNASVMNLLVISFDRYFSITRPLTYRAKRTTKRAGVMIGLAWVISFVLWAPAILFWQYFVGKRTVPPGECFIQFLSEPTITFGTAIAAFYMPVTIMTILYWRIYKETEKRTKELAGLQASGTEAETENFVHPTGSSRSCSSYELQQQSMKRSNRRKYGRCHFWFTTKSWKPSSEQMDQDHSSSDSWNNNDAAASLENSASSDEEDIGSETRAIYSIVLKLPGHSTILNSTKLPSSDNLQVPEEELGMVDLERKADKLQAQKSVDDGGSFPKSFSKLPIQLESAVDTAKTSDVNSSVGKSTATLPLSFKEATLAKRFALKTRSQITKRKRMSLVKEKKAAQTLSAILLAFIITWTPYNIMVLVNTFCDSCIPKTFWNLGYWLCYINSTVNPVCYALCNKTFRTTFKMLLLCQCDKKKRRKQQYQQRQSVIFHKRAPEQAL

[4] = target: T3, Muscarinic acetylcholine receptor M4 (Homo sapiens, UniProt P08173); experiment: Displacement of [3H]-NMS from human muscarinic M4 receptor expressed in CHO-K9 cells after 3 hrs by microbeta2 scintillation counting method; format: cell-based; procedure, shortened: as §1
T3 sequence (P08173 whole entry): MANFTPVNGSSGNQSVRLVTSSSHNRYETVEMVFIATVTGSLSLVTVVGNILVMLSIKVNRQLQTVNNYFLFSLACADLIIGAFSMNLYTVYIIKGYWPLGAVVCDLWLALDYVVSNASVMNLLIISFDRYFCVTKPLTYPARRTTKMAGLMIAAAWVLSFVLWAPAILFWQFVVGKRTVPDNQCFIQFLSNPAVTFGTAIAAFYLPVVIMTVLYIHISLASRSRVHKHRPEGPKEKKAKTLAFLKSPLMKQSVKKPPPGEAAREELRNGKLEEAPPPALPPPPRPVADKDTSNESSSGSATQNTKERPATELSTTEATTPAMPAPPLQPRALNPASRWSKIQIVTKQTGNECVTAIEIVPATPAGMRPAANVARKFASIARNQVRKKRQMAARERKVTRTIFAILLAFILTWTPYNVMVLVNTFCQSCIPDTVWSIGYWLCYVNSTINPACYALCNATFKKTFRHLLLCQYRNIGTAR

[5] = target: Muscarinic acetylcholine receptors; M1 & M2 (Homo sapiens) (UniProt P11229+P08172); experiment: Selectivity ratio of Ki for human muscarinic M1 receptor expressed in CHO-K9 cells to Ki for human muscarinic M2 receptor expressed in CHO-K9 cells; format: cell-based
Procedure, shortened: (§2)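 Ratio of mean Ki values. Each Ki came from an individual [3H]NMS competition experiment at the given CHO-hMxR subtype, converting IC50 to Ki by Cheng-Prusoff before averaging.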

[6] = target: Muscarinic acetylcholine receptors; M2 & M3 (Homo sapiens) (UniProt P20309+P08172); experiment: Selectivity ratio of Ki for human muscarinic M3 receptor expressed in CHO-K9 cells to Ki for human muscarinic M2 receptor expressed in CHO-K9 cells; format: cell-based; procedure, shortened: as §2
[7] = target: Muscarinic acetylcholine receptor M2 and M4 (Homo sapiens) (UniProt P08173+P08172); experiment: Selectivity ratio of Ki for human muscarinic M4 receptor expressed in CHO-K9 cells to Ki for human muscarinic M2 receptor expressed in CHO-K9 cells; format: cell-based; procedure, shortened: as §2
[8] = Stability of the compound in human plasma:PBS of pH 7.4 (1:2) assessed as intact compound at 100 uM incubated for 1 hr by LC-MS analysis; format: ADME, cell-free; details: plasma diluted with PBS (1:2), read-out: Stability
Procedure, shortened: (§3)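 Compound added at 100 μM (from 5 mM stock in acetonitrile/0.04% TFA 3:7) to heparinized human plasma/PBS pH 7.4 (1:2 v/v) with 10 μM 1-methyl-D-tryptophan as internal standard. Incubated shaking at 37 °C in triplicate. Aliquots were EtOH/acetonitrile-precipitated and analysed by RP-HPLC at 220 nm, with recovery correction against four-point calibrations.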

[9] = Stability of the compound in human plasma used as 1:2 ratio of plasma to pH 7.4 PBS assessed as intact compound at 100 uM incubated for 48 hr by LC-MS analysis; format: ADME, cell-free; details: plasma diluted with PBS (1:2), read-out: Stability; procedure, shortened: as §3
[10] = target: T2, Muscarinic acetylcholine receptor M2; experiment: Competitive displacement of [3H]-NMS from human muscarinic M2 receptor expressed in CHO-K9 cells using 0.2 nM [3H]-NMS after 3 hrs by microbeta2 scintillation counting method; format: cell-based
Procedure, shortened: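 Intact CHO-hM2R cells (90-100% confluent) incubated 3 h at 22 ± 1 °C in L15 medium with 1% BSA and 0.2 nM [3H]NMS. […] Cells were lysed in urea/acetic acid/Triton-X-100 and radioactivity was counted. Ki via Cheng-Prusoff.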

[11] = target: T2, Muscarinic acetylcholine receptor M2; experiment: Competitive displacement of [3H]-NMS from human muscarinic M2 receptor expressed in CHO-K9 cells using 2 nM [3H]-NMS after 3 hrs by microbeta2 scintillation counting method; format: cell-based
Procedure, shortened: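 Intact CHO-hM2R cells incubated at 22 °C with a high [3H]NMS concentration (2 nM). […] Curves were fitted by four-parameter logistic fits. Mean ± SEM from ≥4 experiments in triplicate.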

Row | Ki [1] [nM] | Ki [2] [nM] | Ki [3] [µM] | Ki [4] [nM] | Ratio Ki [5] | Ratio Ki [6] | Ratio Ki [7] | remaining at 1 h, 100 µM [8] [%] | remaining at 48 h, 100 µM [9] [%] | IC50 [10] [nM] | Ki [10] [nM] | IC50 [11] [nM] | Ki [11] [nM] | SMILES
1 | 2.29 | 0.0631 | 0.11 | 2.09 | 45 | 1800 | 40 | > 99 | > 99 | 0.191 | 0.0631 | 1.78 | 0.0794 | CC(=O)N[C@@H](CCCCN)C(=O)N[C@@H](C)C(=O)N[C@@H](CCCNC(=N)N)C(=O)NCCN1CCN(CCCCC2CCN(CC(=O)N3c4ccccc4NC(=O)c4ccccc43)CC2)CC1
2 | 41.7 | 1.07 | 6.76 | 61.7 | 49 | 6500 | 60 | 99 | > 99 | 3.31 | 1.07 | 41.7 | 2.04 | CC(=O)N[C@@H](CCCCN)C(=O)N[C@@H](CCCNC(=N)N)C(=O)NCCCCC1CCN(CC(=O)N2c3ccccc3NC(=O)c3ccccc32)CC1
